In the library only some 3.7% were active in any assay of this set; here they are far more common.
KCNK9 block: KCNK9 potassium channel inhibitors, primary screen, HEK293 cells, thallium flux; Potassium channel subfamily K member 9 (Homo sapiens), Q9NPC2; AID 488922, 2010; 1.2% of 310,000 active; B-score at 10 µM; FluxOR thallium flux fluorescence; hits give low values;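 active means ratio B-score over 3 SD below the library mean, with starting fluorescence within 5 SD of its mean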;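 further: negative B-score means less thallium flux so channel inhibition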
hERG rescue: hERG rescue from dofetilide block, primary screen, cell-based, CHO-hERG, FluxOR thallium flux, dofetilide IC70 | activation (rescue from dofetilide block), less the hit threshold, % at 10 µM | 0.51% of 310,000 active | Voltage-gated inwardly rectifying potassium channel KCNH2 (Homo sapiens), Q12809 | dofetilide IC70 present;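 active means activation above the mean of controls blocked by dofetilide plus 5 SD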;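 further: thallium influx through hERG after potassium depolarization seen as dye fluorescence rise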
KCNK3 inh: human KCNK3 channel inhibitors, primary screen, CHO cells, FluxOR thallium flux, B-score. Potassium channel subfamily K member 3 (Homo sapiens), O14649. FluxOR fluorescence; hits give low values. B-score at 10 µM. 0.84% of 340,000 active. AID 602410, 2012;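 active means B-score under library mean minus 4 SD, starting fluorescence ratio at most library mean plus 5 SD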;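 further: more negative B-score means stronger inhibition of thallium flux through KCNK3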
Target sequence (O14649 whole entry, looked up): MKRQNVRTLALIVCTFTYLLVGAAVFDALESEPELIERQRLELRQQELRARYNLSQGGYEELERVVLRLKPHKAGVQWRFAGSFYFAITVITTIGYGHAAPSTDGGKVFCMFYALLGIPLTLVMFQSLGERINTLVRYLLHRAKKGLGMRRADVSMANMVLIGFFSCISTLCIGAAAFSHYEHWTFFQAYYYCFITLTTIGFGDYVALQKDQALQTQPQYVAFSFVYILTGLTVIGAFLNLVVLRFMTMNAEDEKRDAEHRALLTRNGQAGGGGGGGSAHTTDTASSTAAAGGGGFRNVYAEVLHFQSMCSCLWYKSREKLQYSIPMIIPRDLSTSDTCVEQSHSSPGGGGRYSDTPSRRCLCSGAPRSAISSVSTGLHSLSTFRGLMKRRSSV
KCNQ1 pot: potentiators or activators of KCNQ1 channel, primary screen, cell-based, thallium flux, high-throughput; CHO-K1 KCNQ1, thallium flux FluxOR fluorescence; hits give high values; AID 2648, 2010; 0.35% of 310,000 active; B-score at 10 µM; Potassium voltage-gated channel subfamily KQT member 1 (Homo sapiens), P51787;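 active means fluorescence ratio B-score, a plate-corrected score, at least three library SD, with initial intensity B-score within 5 SD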
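Schedule – 37 °C overnight plating, 90-min dark dye load, 20-min compound pretreatment · System – stable KCNQ1 CHO-K1 line · Probe or stimulus – thallium- and potassium-containing depolarizing buffer · Measured by – kinetic FluxOR fluorescence, 10 s baseline plus 110 s post-stimulus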
KCNQ1 block: inhibitors of human KCNQ1 channel, primary screen, cell-based, thallium flux, high-throughput; CHO-K1 KCNQ1, FluxOR thallium flux fluorescence; hits give high values; B-score at 10 µM; Potassium voltage-gated channel subfamily KQT member 1 (Homo sapiens), P51787; AID 2642, 2010; 1.3% of 310,000 active;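 active means compounds whose thallium flux B-score, printed positive for inhibition, exceeds three library SD while starting fluorescence stays within three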;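 further: channel opened by potassium depolarization with thallium stimulus after 20 min compound exposure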
Kir21 inh: inhibitors of mouse Kir2.1 inward-rectifier potassium channel; Inward rectifier potassium channel 2 (Mus musculus), P35561; HEK293-Kir2.1, FluxOR thallium flux fluorescence; hits give low values; B-score at 10 µM; 0.85% of 310,000 active;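 active means fluorescence ratio B-score at or below minus 3 SD of library scores, with starting-brightness B-score within 2 SD, cut at about -4.2 in these data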;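 further: channel flux triggered by added potassium and thallium sulfate stimulus; B-score of peak minus minimum fluorescence over baseline after thallium stimulus; more negative B-score means stronger Kir2.1 block with less thallium influx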
* = called active by the depositor; i = inactive; nt = no result given.

SMILES	KCNK9 block	hERG rescue	KCNK3 inh	KCNQ1 pot	KCNQ1 block	Kir21 inh
O=C(c1ccco1)N1CCN(C(=O)c2ccccc2OCc2ccc(Cl)cc2)CC1	i	-14.6	i	i	i	0.02
CC(NC(=S)NCCc1ccccc1)C(c1cccs1)N1CCN(Cc2ccccc2)CC1 (stereo unspecified)	i	-12.0	i	i	6*	-0.21
COc1cc(/C=C2\C(=N)N3N=C(C)SC3=NC2=O)cc(OC)c1OCCOc1ccccc1C	i	-1.4	i	i	i	1.99
O=C(CSc1nnc(SCc2cccc3ccccc23)s1)N/N=C/C=C/c1ccccc1[N+](=O)[O-]	-7.49*	-14.4	i	i	i	-0.12
Cc1cc(OC(F)F)ccc1NC(=O)Nc1ccc([N+](=O)[O-])cc1	i	-11.3	i	i	6*	0.61
CCC(Cc1ccccc1)OC(=O)c1ccccc1C(=O)O (stereo unspecified)	nt	nt	i	nt	nt	nt
O=C(C1CC1)N1CCc2sccc2C1c1ccc(Cl)cc1 (stereo unspecified)	i	-2.6	i	i	6*	-1.97
S=c1nc(C2CCCCC2)[nH]c2ccccc12	i	10.4*	i	22*	i	-0.77
Brc1ccc(OCc2ccccc2)c(CNCc2ccncc2)c1	i	-30.6	i	i	i	-5.28*
CC(C)(C)C1=CC(=O)C(=O)C(C(C)(C)C)=C1	-7.41*	-26.9	i	i	6*	-8.55*
Nc1nc(SCC(=O)Nc2cccc(F)c2)n[nH]1	nt	nt	i	nt	nt	nt
Cc1ccc(S(=O)(=O)N2CCOCC2)cc1NC(=O)CNC(C)c1ccccc1 (stereo unspecified)	nt	nt	i	nt	nt	nt
CC(=O)c1cccc(N=c2scc(-c3ccc(S(=O)(=O)N4CCOCC4)cc3)n2CCO)c1	i	-16.6	i	i	7*	0.16
Cc1ccc(C(=O)O/N=C(\N)c2ccc(Br)cc2)cc1C	i	6.4*	i	i	i	0.35
O=C(COc1ccc(Br)cc1Cl)NC1CCN(Cc2ccccc2)CC1	i	-12.9	i	i	i	-10.4*
CN(CC(=O)Nc1ccccc1Br)C(=O)C(Cc1ccccc1)NC(=O)c1ccccc1 (stereo unspecified)	i	-28.3	i	i	i	0.4
Cn1c(Oc2ccc(F)cc2)c(C=O)c2ccccc21	i	-4.5	i	i	i	-2.52

Assay outcomes deposited in PubChem BioAssay by Johns Hopkins Ion Channel Center.
